Test results reported in ChEMBL document CHEMBL1133654, “Studies directed at the use of a parallel synthesis matrix to increase throughput in an in vivo assay” (2000).

Assay: Mean plasma clotting time (APTT) was measured following a single colonic dose with heparin in rats
Type: functional, Rattus norvegicus
In short: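 Male Sprague-Dawley rats (300-350 g, fasted 12 h, groups of 5) were anesthetized with ketamine 44 mg/kg im and given one colonic dose (1 mL/kg) by catheter through the anus. Dosing was delivery agent 50 mg/kg plus heparin 25 mg/kg for single agents, or 50 mg/kg for mixtures, as a sonicated solution of apparent pH about 7. Citrated cardiac blood was taken at 0-1.5 h, and mean peak plasma APTT was reported.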

## O=C(O)CCCCCCCCCNC(=O)c1ccccc1O
  APTT: 153 s

## COc1ccccc1C(=O)NCCCCCCCCCCCC(=O)O
  APTT: 54 s

## O=C(O)CCCCCNC(=O)c1ccccc1F
  APTT: 28 s

## COc1ccccc1C(=O)NCCCCCCCCCC(=O)O
  APTT: 50 s

## O=C(O)CCCNC(=O)c1ccccc1
  APTT: 22 s

## O=C(O)CCCCCCCNC(=O)c1ccccc1O [SALCAPROZIC ACID]
  APTT: 125 s

## O=C(O)CCCCCCCCCCCNC(=O)c1ccccc1
  APTT: 24 s

## Cc1ccccc1C(=O)NCCCC(=O)O
  APTT: 24 s

## O=C(O)CCCCCCCCCNC(=O)c1ccccc1F
  APTT: 27 s

## COc1ccccc1C(=O)NCCCCCC(=O)O
  APTT: 31 s

## O=C(O)CCCCCCCCCNC(=O)c1ccccc1
  APTT: 31 s

## Cc1ccccc1C(=O)NCCCCCCCCCCCC(=O)O
  APTT: 30 s

## O=C(O)CCCNC(=O)c1ccccc1F
  APTT: 22 s

## O=C(O)CCCCCNC(=O)c1ccccc1
  APTT: 33 s

## Cc1ccccc1C(=O)NCCCCCC(=O)O
  APTT: 26 s

## O=C(O)CCCCCCCNC(=O)c1ccccc1F
  APTT: 25 s

## COc1ccccc1C(=O)NCCCCCCCC(=O)O
  APTT: 27 s

## O=C(O)CCCCCCCCCCCNC(=O)c1ccccc1O
  APTT: 86 s

## Cc1ccccc1C(=O)NCCCCCCCCCC(=O)O
  APTT: 34 s

## COc1ccccc1C(=O)NCCCC(=O)O
  APTT: 26 s

## O=C(O)CCCCCCCCCCCNC(=O)c1ccccc1F
  APTT: 33 s

## O=C(O)CCCNC(=O)c1ccccc1O
  APTT: 31 s

## O=C(O)CCCCCNC(=O)c1ccccc1O
  APTT: 24 s

## Cc1ccccc1C(=O)NCCCCCCCC(=O)O
  APTT: 23 s

## O=C(O)CCCCCCCNC(=O)c1ccccc1
  APTT: 21 s
